Measured values taken from ChEMBL document CHEMBL3758142, “Synthesis and antimalarial activity of quinones and structurally-related oxirane derivatives” (Eur J Med Chem, 2016).

Experiments:
[1] = Selectivity index, ratio of IC50 for MRC5 cells to IC50 for chloroquine-sensitive NF54 isolated Plasmodium falciparum 3D7; assay type: toxicity, cell-based; details: human; read-out: Ratio IC50
Plasmodium falciparum = assay: Antimalarial activity against chloroquine-sensitive NF54 isolated Plasmodium falciparum 3D7 infected in erythrocytes assessed as inhibition of parasitic growth after 48 hrs by optical microscopy; assay type: functional, organism-based; details: 3D7, 48 h
Method in brief: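 P. falciparum 3D7 in erythrocytes at 1% initial parasitemia, 2% hematocrit. Samples dissolved in DMSO at 10 mg/mL stock, diluted in complete medium to seven test concentrations. Each dilution tested in triplicate; 48 h at 37 °C. Growth inhibition read by optical microscopy of well contents.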

MRC5 = assay: Cytotoxicity against human MRC5 cells assessed as cell growth inhibition after 48 hrs by alamar blue assay; assay type: cell-based; details: MRC5, 48 h
Method in brief: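 Human MRC-5 fibroblasts kept in DMEM with 10% FBS, 2 mM glutamine, streptomycin and penicillin at 37 °C, 5% CO2. Seeded at 2.5 × 10⁴ cells/well, 24 h, then DMSO-dissolved compounds diluted in medium were added; control wells held 0.1% DMSO final. Exposure 48 h; Alamar Blue added for the last 3 h; fluorescence read at 530–560 nm excitation.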

Compound: C=CCOC1=CC(=O)c2ccccc2C12CO2 (stereo not given)
- selectivity ratio [1]: < 0.53
- IC50 (Plasmodium falciparum): > 50 µM
- IC50 (MRC5): 26.4 µM

Compound: O=C1C(Cl)=C(Cl)C(=O)c2ccccc21 [Dichlon]
- selectivity ratio [1]: 7.2
- IC50 (Plasmodium falciparum): 13.9 µM
- IC50 (MRC5): 98.2 µM

Compound: O=C1C(Cl)=C(Cl)C2(CO2)c2ccccc21 (stereo not given)
- selectivity ratio [1]: 15
- IC50 (Plasmodium falciparum): 6.22 µM
- IC50 (MRC5): 92.5 µM

Compound: O=C1C=C(Nc2ccccc2)C(=O)c2ccccc21
- selectivity ratio [1]: > 15
- IC50 (Plasmodium falciparum): 6.3 µM
- IC50 (MRC5): > 100 µM

Compound: O=C1C=C(Nc2ccccc2)C2(CO2)c2ccccc21 (stereo not given)
- selectivity ratio [1]: < 2.7
- IC50 (Plasmodium falciparum): > 50 µM
- IC50 (MRC5): 135 µM

Compound: NC1=CC(=O)c2ccccc2C1=O
- selectivity ratio [1]: 63
- IC50 (Plasmodium falciparum): 5.14 µM
- IC50 (MRC5): 322 µM

Compound: N#CC1=C(C#N)C(=O)C(Cl)=C(Cl)C1=O
- IC50 (Plasmodium falciparum): > 50 µM
- IC50 (MRC5): > 100 µM

Compound: COC1=CC(=O)c2ccccc2C1=O [2-Methoxy-1,4-naphthoquinone]
- selectivity ratio [1]: < 0.1
- IC50 (Plasmodium falciparum): > 50 µM
- IC50 (MRC5): 5.2 µM

Compound: O=C1C(Cl)=C(Cl)C2(CO2)C(Cl)=C1Cl
- selectivity ratio [1]: 93
- IC50 (Plasmodium falciparum): 3.95 µM
- IC50 (MRC5): 368 µM

Compound: CC1(C)CCC2=C(O1)C(=O)c1ccccc1C2=O [ALPHA-LAPACHONE]
- IC50 (Plasmodium falciparum): > 50 µM
- IC50 (MRC5): > 100 µM

Compound: CC1(C)CC2=C(O1)C1(CO1)c1ccccc1C2=O (stereo not given)
- selectivity ratio [1]: < 1.1
- IC50 (Plasmodium falciparum): > 50 µM
- IC50 (MRC5): 55.7 µM

Compound: O=C1C(Cl)=C(Cl)C(=O)C(Cl)=C1Cl [CHLORANIL]
- selectivity ratio [1]: > 4.4
- IC50 (Plasmodium falciparum): 22.4 µM
- IC50 (MRC5): > 100 µM

Compound: CC1(C)CCC2=C(O1)C1(CO1)c1ccccc1C2=O (stereo not given)
- selectivity ratio [1]: > 27
- IC50 (Plasmodium falciparum): 3.71 µM
- IC50 (MRC5): > 100 µM

Compound: COc1c(Cl)c(Cl)c(OC)c(C#N)c1C#N
- IC50 (Plasmodium falciparum): > 50 µM
- IC50 (MRC5): > 100 µM

Compound: COC1=CC(=O)c2ccccc2C12CO2 (stereo not given)
- selectivity ratio [1]: < 2.3
- IC50 (Plasmodium falciparum): > 50 µM
- IC50 (MRC5): 116 µM

Compound: CC1(C)CC2=C(O1)C(=O)c1ccccc1C2=O
- selectivity ratio [1]: < 1.1
- IC50 (Plasmodium falciparum): > 50 µM
- IC50 (MRC5): 56.1 µM

Compound: NC1=CC(=O)c2ccccc2C12CO2 (stereo not given)
- IC50 (Plasmodium falciparum): > 50 µM
- IC50 (MRC5): > 100 µM

Compound: C=CCOC1=CC(=O)c2ccccc2C1=O
- selectivity ratio [1]: 12
- IC50 (Plasmodium falciparum): 5.18 µM
- IC50 (MRC5): 64.8 µM
